Results on 2 compounds are retold here after ChEMBL document CHEMBL1156480, “Insensitivity to Abeta42-lowering nonsteroidal anti-inflammatory drugs and gamma-secretase inhibitors is common among aggressive presenilin-1 mutations” (J Biol Chem, 2007).

What all share (format): cell-based
Holding throughout (parameters): scale not given: the % may be the effect or the level left

For assay [1], the target named is Presenilin-1 (Homo sapiens) (UniProt P49768). The assay can be described thus: Reduction of wild type human PS1-induced amyloid beta42 level in CHO cells overexpressing human APP751 at 30 uM after 24 hrs by liquid phase electrochemiluminescence assay relative to control.
In assay [2] the test system is Presenilin-1 (Homo sapiens), P49768 [S290C]. The assay can be described thus: Reduction of human PS1 S290C mutant-induced amyloid beta-42 level in CHO cells overexpressing human APP751 at 30 uM after 24 hrs by liquid phase electrochemiluminescence assay relative to control.
Assay [3] has as its system CHO. Briefly: Reduction of human PS1 delta exon9 mutant-induced amyloid beta-42 level in CHO cells overexpressing human APP751 at 30 uM after 24 hrs by liquid phase electrochemiluminescence assay relative to control.
Assay [4] concerns CHO. Briefly: Reduction of human PS1 delta 291 to 319 deletion mutant-induced amyloid beta-42 level in CHO cells overexpressing human APP751 at 30 uM after 24 hrs by liquid phase electrochemiluminescence assay relative to control.
Assay [5] relates to Presenilin-1 (Homo sapiens), P49768 [M292D]. The assay can be described thus: Reduction of human PS1 M292D mutant-induced amyloid beta-42 level in CHO cells overexpressing human APP751 at 30 uM after 24 hrs by liquid phase electrochemiluminescence assay relative to control.
Assay [6] concerns Presenilin-1 (Homo sapiens), P49768 [M292D,M146L]. Briefly: Reduction of human PS1 M292D/M146L mutant-induced amyloid beta-42 level in CHO cells overexpressing human APP751 at 30 uM after 24 hrs by liquid phase electrochemiluminescence assay relative to control.
Assay [7] deals with Presenilin-1 (Homo sapiens) (UniProt P49768). The assay can be described thus: Reduction of human wild type human PS1-induced amyloid beta-42 level in CHO cells overexpressing human APP751 at 60 uM after 24 hrs by liquid phase electrochemiluminescence assay relative to control.
The subject of assay [8] is Presenilin-1 (Homo sapiens), P49768 [S290C]. Briefly: Reduction of human PS1 S290C mutant-induced amyloid beta-42 level in CHO cells overexpressing human APP751 at 60 uM after 24 hrs by liquid phase electrochemiluminescence assay relative to control.
The test system of assay [9] is CHO. The assay can be described thus: Reduction of human PS1 delta exon9 mutant-induced amyloid beta-42 level in CHO cells overexpressing human APP751 at 60 uM after 24 hrs by liquid phase electrochemiluminescence assay relative to control.
The subject of assay [10] is CHO. Briefly: Reduction of human PS1 delta 291 to 319 deletion mutant-induced amyloid beta-42 level in CHO cells overexpressing human APP751 at 60 uM after 24 hrs by liquid phase electrochemiluminescence assay relative to control.
Assay [11] has as its system Presenilin-1 (Homo sapiens), P49768 [S290C,M292D]. The assay can be described thus: Reduction of human PS1 S290C/M292D mutant-induced amyloid beta-42 level in CHO cells overexpressing human APP751 at 30 uM after 24 hrs by liquid phase electrochemiluminescence assay relative to control.
The test system of assay [12] is Presenilin-1 (Homo sapiens), P49768 [M292D]. The assay can be described thus: Reduction of human PS1 M292D mutant-induced amyloid beta42 level in CHO cells overexpressing human APP751 at 60 uM after 24 hrs by liquid phase electrochemiluminescence assay relative to control.
The subject of assay [13] is Presenilin-1 (Homo sapiens), P49768 [M292D,M146L]. Briefly: Reduction of human PS1 M292D/M146L mutant-induced amyloid beta42 level in CHO cells overexpressing human APP751 at 60 uM after 24 hrs by liquid phase electrochemiluminescence assay relative to control.
The subject of assay [14] is Presenilin-1 (Homo sapiens), P49768 [L166P]. Briefly: Reduction of human PS1 L166P mutant-induced amyloid beta42 level in CHO cells overexpressing human APP751 at 60 uM after 24 hrs by liquid phase electrochemiluminescence assay relative to control.
The subject of assay [15] is Presenilin-1 (Homo sapiens), P49768 [P117L]. Briefly: Reduction of human PS1 P117L mutant-induced amyloid beta42 level in CHO cells overexpressing human APP751 at 60 uM after 24 hrs by liquid phase electrochemiluminescence assay relative to control.
Assay [16] has as its system Presenilin-1 (Homo sapiens), P49768 [G384A]. Briefly: Reduction of human PS1 G384A mutant-induced amyloid beta42 level in CHO cells overexpressing human APP751 at 60 uM after 24 hrs by liquid phase electrochemiluminescence assay relative to control.
The test system of assay [17] is Presenilin-1 (Homo sapiens), P49768 [L166P]. The assay can be described thus: Reduction of human PS1 L166P mutant-induced amyloid beta42 level in CHO cells overexpressing human APP751 at 30 uM after 24 hrs by liquid phase electrochemiluminescence assay relative to control.
Assay [18] has as its system Presenilin-1 (Homo sapiens), P49768 [P117L]. Briefly: Reduction of human PS1 P117L mutant-induced amyloid beta42 level in CHO cells overexpressing human APP751 at 30 uM after 24 hrs by liquid phase electrochemiluminescence assay relative to control.
In assay [19] the test system is Presenilin-1 (Homo sapiens), P49768 [G384A]. Briefly: Reduction of human PS1 G384A mutant-induced amyloid beta42 level in CHO cells overexpressing human APP751 at 30 uM after 24 hrs by liquid phase electrochemiluminescence assay relative to control.
Assay [20] addresses Presenilin-1 (Homo sapiens) (UniProt P49768). Briefly: Reduction of human wild type PS1-induced amyloid beta-40 level in CHO cells overexpressing human APP751 at 100 nM after 24 hrs by liquid phase electrochemiluminescence assay relative to control.
Assay [21] has as its system CHO. The assay can be described thus: Reduction of human PS1 delta exon9 mutant-induced amyloid beta-40 level in CHO cells overexpressing human APP751 at 100 nM after 24 hrs by liquid phase electrochemiluminescence assay relative to control. The method, boiled down: (§1)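 APP751 CHO cells stably expressing PS1-ΔExon9, PS1-L166P or PS1-WT, cultured in parallel in serum-containing medium. Treated 24 h with increasing γ-secretase inhibitor concentrations or DMSO. Conditioned-media Abeta40/Abeta42 quantified by LPECL against synthetic peptide standards (16–2000 pg/ml). Duplicates normalized to DMSO. n = 3, one-way ANOVA with Dunnett's test versus PS1-WT.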

The subject of assay [22] is Presenilin-1 (Homo sapiens), P49768 [L166P]. Briefly: Reduction of human PS1 L166P mutant-induced amyloid beta-40 level in CHO cells overexpressing human APP751 at 100 nM after 24 hrs by liquid phase electrochemiluminescence assay relative to control. The method, boiled down:
as §1

In assay [23] the target is Presenilin-1 (Homo sapiens) (UniProt P49768). The assay can be described thus: Reduction of human wild type PS1-induced amyloid beta-42 level in CHO cells overexpressing human APP751 at 100 nM after 24 hrs by liquid phase electrochemiluminescence assay relative to control.
Assay [24] relates to CHO. Briefly: Reduction of human PS1 delta exon9 mutant-induced amyloid beta-42 level in CHO cells overexpressing human APP751 at 100 nM after 24 hrs by liquid phase electrochemiluminescence assay relative to control. In a few lines: as §1
The subject of assay [25] is Presenilin-1 (Homo sapiens), P49768 [L166P]. Briefly: Reduction of human PS1 L166P mutant-induced amyloid beta-42 level in CHO cells overexpressing human APP751 at 100 nM after 24 hrs by liquid phase electrochemiluminescence assay relative to control. In a few lines: as §1
The target of assay [26] is Presenilin-1 (Homo sapiens) (UniProt P49768). Briefly: Reduction of human wild type PS1-induced amyloid beta-40 level in CHO cells overexpressing human APP751 at 25 nM after 24 hrs by liquid phase electrochemiluminescence assay relative to control.
For assay [27], the system named is CHO. The assay can be described thus: Reduction of human PS1 delta exon9 mutant-induced amyloid beta-40 level in CHO cells overexpressing human APP751 at 25 nM after 24 hrs by liquid phase electrochemiluminescence assay relative to control. The method, boiled down: as §1
For assay [28], the system named is Presenilin-1 (Homo sapiens), P49768 [L166P]. The assay can be described thus: Reduction of human PS1 L166P mutant-induced amyloid beta-40 level in CHO cells overexpressing human APP751 at 25 nM after 24 hrs by liquid phase electrochemiluminescence assay relative to control. In a few lines:
as §1

Assay [29] addresses Presenilin-1 (Homo sapiens) (UniProt P49768). The assay can be described thus: Reduction of human wild type PS1-induced amyloid beta-40 level in CHO cells overexpressing human APP751 at 50 nM after 24 hrs by liquid phase electrochemiluminescence assay relative to control.
Assay [30] concerns CHO. The assay can be described thus: Reduction of human PS1 delta exon9 mutant-induced amyloid beta40 level in CHO cells overexpressing human APP751 at 50 nM after 24 hrs by liquid phase electrochemiluminescence assay relative to control.
In assay [31] the test system is Presenilin-1 (Homo sapiens), P49768 [L166P]. Briefly: Reduction of human PS1 L166P mutant-induced amyloid beta-40 level in CHO cells overexpressing human APP751 at 50 nM after 24 hrs by liquid phase electrochemiluminescence assay relative to control. In a few lines: as §1
The target of assay [32] is Presenilin-1 (Homo sapiens) (UniProt P49768). Briefly: Reduction of human wild type PS1-induced amyloid beta-42 level in CHO cells overexpressing human APP751 at 25 nM after 24 hrs by liquid phase electrochemiluminescence assay relative to control.
Assay [33] relates to CHO. The assay can be described thus: Reduction of human PS1 delta exon9 mutant-induced amyloid beta-42 level in CHO cells overexpressing human APP751 at 25 nM after 24 hrs by liquid phase electrochemiluminescence assay relative to control. The method, boiled down: as §1
Assay [34] deals with Presenilin-1 (Homo sapiens), P49768 [L166P]. Briefly: Reduction of human PS1 L166P mutant-induced amyloid beta42 level in CHO cells overexpressing human APP751 at 25 nM after 24 hrs by liquid phase electrochemiluminescence assay relative to control. In a few lines:
as §1

The target in assay [35] is Presenilin-1 (Homo sapiens) (UniProt P49768). Briefly: Reduction of human wild type PS1-induced amyloid beta-42 level in CHO cells overexpressing human APP751 at 50 nM after 24 hrs by liquid phase electrochemiluminescence assay relative to control.
Assay [36] deals with CHO. The assay can be described thus: Reduction of human PS1 delta exon9 mutant-induced amyloid beta-42 level in CHO cells overexpressing human APP751 at 50 nM after 24 hrs by liquid phase electrochemiluminescence assay relative to control.
Assay [37] has as its system Presenilin-1 (Homo sapiens), P49768 [L166P]. The assay can be described thus: Reduction of human PS1 L166P mutant-induced amyloid beta42 level in CHO cells overexpressing human APP751 at 50 nM after 24 hrs by liquid phase electrochemiluminescence assay relative to control. The method, boiled down:
as §1

As for `CSc1ccc(/C=C2/C(C)=C(CC(=O)O)c3cc(F)ccc32)cc1`, the Activity stood at 78.2% in [1]; 83.8% in assay [2]; 99.7% in the assay on CHO [3]; 88.7% in the assay on CHO [4]; 89.5% in [5]; 73.2% in assay [6]. Moreover, the Activity in assay [7] is 61.6%; in [8], 65.9%; in the assay on CHO [9] it was 99.5%; in the assay on CHO [10], 82.7%; in assay [11], 82.4%; in [12], 73.9%. Further, the Activity was 58.5% in assay [13]; 99.2% in assay [14]; 88.5% in assay [15]; 90.3% in assay [16]; 99.5% in assay [17]; 100% in assay [18]. The same compound yielded an Activity in [19] of 95.1%.

For `C[C@H](NC(=O)Cc1cc(F)cc(F)c1)C(=O)N[C@H](C(=O)OC(C)(C)C)c1ccccc1`, the Activity stood at 5.82% in assay [20]; 60.8% in the assay with CHO [21]; 14.9% in assay [22]; 8.13% in [23]; 65.9% in the assay on CHO [24]; 34.5% in [25]. The Activity was determined as 33.8% in assay [26]; 101% with CHO [27]; 54.4% in assay [28]; 14.6% in [29]; 90.2% in the assay on CHO [30]; 30.3% in [31]. In addition, the Activity in assay [32] stood at 44%; with CHO [33], 107%; in [34] it was 72.3%; in assay [35], 18.8%; in the assay with CHO [36] it was 94.9%; in assay [37], 50.3%.
